{"data": "Results from different studies"}
{"Compound": "CC#Cc1cncc(-c2ccc3c(c2)[C@@]2(N=C(C)C(N)=N2)[C@]2(CC[C@H](OC)CC2)C3)c1", "pKa": 6.4}
{"Compound": "COC(=O)c1ccc(/C=N/NS(=O)(=O)c2ccc(OC)c(OC)c2)cc1", "matrix": "aqueous buffer", "pKa": 6.86}
{"Compound": "CS(=O)(=O)N1CCN(Cc2cc3nc(-c4cccc5[nH]ncc45)nc(N4CCOCC4)c3s2)CC1", "pKa": 4.24}
{"Compound": "COc1ccc(S(=O)(=O)N/N=C/c2cccc(C(=O)O)c2)cc1OC", "matrix": "aqueous buffer", "pKa": 6.69}
{"Compound": "CCn1c(C(=O)N(C2CC2)C2CC2)cc2c3c(ncn3C)c(Nc3cc(C)n(C)n3)nc21", "pKa": 4}
{"Compound": "COc1cccc(C=CCC(=O)O)c1OC", "pKa": "~4.2"}
{"Compound": "COc1ccccc1Oc1c(NS(=O)(=O)c2ccc(C(C)(C)C)cc2)nc(-c2ncccn2)nc1OCCO", "pKa": 5.11}
{"Compound": "Cc1cc(Cl)cc(S(C)(=O)=O)c1NC(=O)c1cc(Br)nn1-c1ncccc1Cl", "method": "potentiometric", "pKa": 8.95}
{"Compound": "O=C1c2c(O)cc(O)cc2O[C@H](c2cc(O)c(O)c(O)c2)[C@H]1O", "method": "absorbance", "matrix": "aqueous buffer", "pH": "pH 3.1", "pKa": 7.9}
{"Compound": "C=CC(=O)N(C)CCOc1c(N)ncnc1-c1cc(F)cc(NC(=O)c2ccc(C3CC3)cc2F)c1C", "pKa": 4.1}
{"Compound": "Cc1cnc(N2CC3(CCOCC3)C2)c(C(=O)Nc2ccc(C(=O)N3CCc4cc(C(=O)Nc5c(C)cccc5F)sc4-c4ccccc43)cc2)c1", "pKa": 4.8}
{"Compound": "CC(C)CC(=O)N1CCC[C@H](COc2cccc3c2C(N)=NS(=O)(=O)N3)C1", "pKa": 6.31}
{"Compound": "CC(C)(C)CCN1CC2C(CNC(=O)c3cc(Cl)cc(Cl)c3)C2C1 (stereo not shown)", "pKa": 8.1}
